# Data published in PubChem BioAssay AID493183 (Sanford-Burnham Center for Chemical Genomics, 2011).
# Active and inactive are the calls of the source.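 How the source made its calls: active means mean EC50 below 10 µM; inactive means the rest.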
# Biological target: Apelin receptor (Homo sapiens) (UniProt P35414)
# Experiment: APJ receptor agonists, beta-arrestin recruitment, SAR follow-up, cell-based, CHO-K1 AGTRL-1, PathHunter luminescence, set 4 (AID 493183)
# Settings: CHO-K1 AGTRL-1 PathHunter beta-arrestin
# In short: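 Test system: CHO-K1 cells with ProLink-tagged AGTRL-1 and β-arrestin–β-gal acceptor fusion; Compound dosing: dose series from 2 mM compound stock; Times: overnight seeding, 90 min compound at 25 °C, 60 min detection; Signal: β-gal complementation luminescence.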
# Sequence of Apelin receptor (Homo sapiens) (P35414 whole entry, looked up): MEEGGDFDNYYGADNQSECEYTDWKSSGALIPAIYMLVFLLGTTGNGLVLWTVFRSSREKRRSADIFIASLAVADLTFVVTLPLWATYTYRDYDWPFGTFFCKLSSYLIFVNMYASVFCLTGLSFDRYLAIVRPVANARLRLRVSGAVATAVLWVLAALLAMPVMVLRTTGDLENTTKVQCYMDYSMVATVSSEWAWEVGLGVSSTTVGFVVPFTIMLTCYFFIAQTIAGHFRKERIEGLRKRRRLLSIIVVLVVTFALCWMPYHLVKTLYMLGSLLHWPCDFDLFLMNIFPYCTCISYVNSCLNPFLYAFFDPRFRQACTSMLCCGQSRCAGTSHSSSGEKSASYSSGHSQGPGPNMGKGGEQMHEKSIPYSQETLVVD
row,Compound,EC50
1,CC1=CC(=O)C(C(C)C)=C/C1=N/OS(=O)(=O)c1ccc(OC(F)(F)F)cc1,3.82 µM
2,CC1=CC(=O)C(C(C)C)=C/C1=N/OS(=O)(=O)c1ccc(C(F)(F)F)cc1,3.69 µM
3,CC1=CC(=O)C(C(C)C)=C/C1=N/OS(=O)(=O)c1ccc(C(C)(C)C)cc1,inactive
4,CC1=CC(=O)C(C(C)C)=C/C1=N/OS(=O)(=O)c1cccnc1,6.45 µM

# Next, values leading:
row,EC50,Compound
1,> 79 µM (inactive),O=S(=O)(Nc1cc(Cl)c(O)c(Cl)c1)c1ccccc1
2,> 79 µM (inactive),Cc1cc(O)c(C(C)C)cc1NS(=O)(=O)c1ccccc1
3,> 79 µM (inactive),COC(=O)c1cc(NS(=O)(=O)c2ccccc2)ccc1O
